Data reported in PubChem BioAssay.
Inconclusive results are not listed. Active and inactive are the calls of the source.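 Rule for the calls, unless noted: active = inhibition over a set limit, the all-compound mean plus 3 SD, in both replicate runs; inconclusive = over that limit in just one replicate run; inactive = at or under that limit in both runs.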

Columns and labels:
[1] = OD615 S. cerevisiae growth inhibition, permissive medium, pilot counter-assay, permissive growth control for S. cerevisiae lifespan shortening project (AID 705;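 active = growth inhibition above 25% in both replicates, a cutoff set 3 SD above the mean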); conditions: OD615, 24 h, at 10 µM, stronger effect = higher value
How it was run: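 System: Engineered DeaD yeast | Buffer or medium: SC raffinose/galactose permissive medium | Incubation: Cells pre-grown 4 h, then 24 h compound exposure, 30 °C humidified | Measured by: Absorbance (optical density) at 615 nm | Read-out: Reduction in yeast growth (OD615)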

[2] = Restrictive medium S. cerevisiae growth inhibition, OD615, pilot screen of yeast lifespan reduction project, restrictive growth control (AID 706;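 active = growth inhibition above a set limit, 3 SD over mean compound inhibition, in both replicates, cut at about 43% in these data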;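 note: modified DeaD lifespan yeast strain shifted to restrictive glucose medium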); conditions: OD615, 48 h, at 10 µM, stronger effect = higher value
How it was run: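 Material: modified S. cerevisiae; Medium: glucose-based CSMM-D restrictive medium; Compound dosing: one concentration, 10 µM final, 0.25% DMSO; Incubation: 48 h compound exposure at 30 °C; Measured by: OD615.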

[3] = viability gain of MRP-1-high H69AR cells under doxorubicin, pilot screen, MRP-1 activator project, CellTiter-Glo, duplicate (AID 807;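 active = viability increase at or above a cutoff of the median across tested compounds plus 3 SD, cut at about 8.5% in these data, passing the limit was not always enough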;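 note: compound pretreatment 18-22 h then 72 h combined with doxorubicin; 0% = doxorubicin alone and 100% = vehicle without doxorubicin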); conditions: H69AR viability with doxorubicin, CellTiter-Glo luminescence; at 10 µM; stronger effect = higher value
[4] = growth suppression of beta-catenin knockout HCT116, pilot screen, human colon tumor cells (AID 823;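 active = cell viability at or below a set limit in both duplicate runs, the limit being the all-compound median minus 4 SD, cut at about 23% in these data, passing the limit was not always enough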;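 note: 0% = wells killed by 20 µM Hyamine and 100% = untreated DMSO cell wells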); conditions: CellTiter-Glo, 60 h, at 10 µM, stronger effect = lower value
[5] = growth suppression of PTEN-deleted HCT116, pilot screen, cell-based, HCT116 clonal line, CellTiter-Glo (AID 824;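 active = viability at or below 27.92% in each of two runs, the all-compound median minus 4 SD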;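 note: 0% = 20 µM Hyamine control and 100% = vehicle cell control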); conditions: 60 h, at 10 µM, stronger effect = lower value
[6] = inhibitors of the yeast RAM network, pilot screen, dse1pr::URA3 reporter, 5-FOA selection (AID 869);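 note: 0% = DMSO wells with no growth and 100% = 10 µM 1-NA-PP1 with full growth; RAM network block rescues cells from 5-FOA so hits raise OD615 growth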; conditions: S. cerevisiae dse1pr::URA3 5-FOA growth, OD615, 2 d; at 10 µM; stronger effect = higher value; strain carries analog-sensitive mutant Cbk1 kinase
[7] = RAM signaling pathway blockade in yeast – S. cerevisiae, Pdr1DBD-CYC8 efflux-inhibited sensitized strain, primary screen (AID 1298;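 active = RAM network inhibition above 8.4% in each of two replicates, 3 SD over the compound average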;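 note: 0% = DMSO untreated cells without growth and 100% = 10 µM 1-NA-PP1 full growth; higher means more yeast growth rescued from 5-FOA killing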); conditions: S. cerevisiae cbk1-as DSE1-URA3 strain, 5-FOA growth OD615, 2 d; at 50 µM; stronger effect = higher value

O=C(CNS(=O)(=O)c1cccc2nsnc12)NCc1ccc(Cl)cc1
inactive: growth inhibition [1] -2.9% | growth inhibition [2] -2.34% | viability increase [3] -4.44% | viability [4] 88% | viability [5] 91.5% | inhibition [6] 0.415% | RAM network inhibition [7] 4.28%

CN(C)c1oc(-c2ccccc2Cl)nc1S(=O)(=O)c1ccccc1
inactive: growth inhibition [1] -17.1% | growth inhibition [2] 0.09% | viability increase [3] -0.11% | viability [4] 95.5% | viability [5] 93.2% | inhibition [6] 1.2%
active: RAM network inhibition [7] 17%

O=C(NC1CCCCCC1)C1CCN(C(=O)Cc2ccccc2)CC1
inactive: growth inhibition [1] -11.1% | growth inhibition [2] -9.52% | viability increase [3] -1.12% | viability [4] 101% | viability [5] 94.3% | inhibition [6] 0.785% | RAM network inhibition [7] 3.07%

COc1cc(OC)cc(C(=O)Nn2cc(C(=O)N3CCN(C)CC3)c3ccccc3c2=O)c1
inactive: growth inhibition [1] -6.21% | growth inhibition [2] -7.65% | viability increase [3] -0.92% | viability [4] 105% | viability [5] 93.1% | inhibition [6] 1.17% | RAM network inhibition [7] 3.86%

CCCC(=O)Nc1nc2ccc(S(=O)(=O)N3CCCCC3)cc2s1
inactive: growth inhibition [1] -20.7% | growth inhibition [2] -19.5% | viability increase [3] -6.94% | viability [4] 32.5% | viability [5] 37.3% | inhibition [6] 1.27% | RAM network inhibition [7] 1.93%

CCCn1cc(S(=O)(=O)CC(=O)NC2CCCCC2)c2ccccc21
inactive: growth inhibition [1] -1.69% | growth inhibition [2] -0.78% | viability increase [3] -0.07% | viability [4] 93.2% | viability [5] 101% | inhibition [6] 1.39% | RAM network inhibition [7] 2.24%

COc1ccccc1N1CCN(C(=O)c2cc3cc(Br)ccc3oc2=O)CC1
inactive: growth inhibition [1] 2.45% | growth inhibition [2] -11.9% | viability increase [3] -0.94% | viability [4] 110% | viability [5] 94.1% | inhibition [6] 2.47% | RAM network inhibition [7] 1.96%

Cc1ccc(S(=O)(=O)N2CCN(C(=O)CSc3nnc(C)s3)C2)cc1
inactive: growth inhibition [1] -14.3% | growth inhibition [2] -10.7% | viability increase [3] -1.75% | viability [4] 91.9% | viability [5] 87.3% | inhibition [6] 1.31% | RAM network inhibition [7] -0.22%

CCC(C)(C(=O)NC1CCCCC1)N(C(=O)C1CCC(=O)N1)c1ccc(C)cc1 (configuration not stated)
inactive: growth inhibition [1] 2.44% | growth inhibition [2] -4.21% | viability increase [3] -1.97% | viability [4] 98.7% | viability [5] 92.1% | inhibition [6] 1.71% | RAM network inhibition [7] 1.9%

COc1ccccc1-c1cc(N)n(S(=O)(=O)c2ccc(F)c(C)c2)n1
inactive: growth inhibition [1] -9.16% | growth inhibition [2] -5.82% | viability increase [3] -3.08% | viability [4] 55% | viability [5] 64% | inhibition [6] 4.39% | RAM network inhibition [7] 3.97%

O=C(NCCN1C(=O)C2C3C=CC(C3)C2C1=O)Nc1cccnc1 (configuration not stated)
inactive: growth inhibition [1] -0.65% | growth inhibition [2] -7.67% | viability increase [3] -1.57% | viability [4] 96.7% | viability [5] 99.7% | inhibition [6] 0.445% | RAM network inhibition [7] 1.17%

COc1ccc(C(=O)N(Cc2nc(-c3ccc(C)cc3)no2)C(C)C)cc1OC
inactive: growth inhibition [1] -12.1% | growth inhibition [2] -6.13% | viability increase [3] 1.37% | viability [4] 93.6% | viability [5] 79.3% | inhibition [6] 3.8% | RAM network inhibition [7] 5.36%

O=C(NCCc1ccc(S(=O)(=O)N2CCCC2)cc1)c1cccs1
inactive: growth inhibition [1] 2.67% | growth inhibition [2] 7.14% | viability increase [3] -1.73% | viability [4] 93.4% | viability [5] 90.2% | inhibition [6] 0.545% | RAM network inhibition [7] 6.32%

C=Cn1ccnc1P(=S)(c1ccc2c(c1)c1ccccc1n2CC)c1nccn1C=C
active: viability [4] 16.2% | viability [5] 13.8%
inactive: growth inhibition [1] -10.3% | growth inhibition [2] -21.9% | viability increase [3] -6.67% | inhibition [6] 3.5% | RAM network inhibition [7] 6.54%

COc1cccc(-c2nn(C)c3sc(C(=O)NCc4ccc5c(c4)OCO5)cc23)c1
inactive: growth inhibition [1] 2.61% | growth inhibition [2] 9.31% | viability increase [3] -2.08% | viability [4] 92.6% | viability [5] 82.7% | inhibition [6] 4.3% | RAM network inhibition [7] 12.7%

Cc1nc(-c2ccc(S(=O)(=O)N3CCCCCC3)cc2)cs1
inactive: growth inhibition [1] 10.7% | growth inhibition [2] 2.95% | viability increase [3] -2.37% | viability [4] 90.8% | viability [5] 89.7% | inhibition [6] 0.075% | RAM network inhibition [7] 1.28%

Nc1c(C(=O)Nc2ccc3c(c2)OCCO3)nnn1CCc1ccccc1
inactive: growth inhibition [1] -3.04% | growth inhibition [2] 3.6% | viability increase [3] -5.88% | viability [4] 39.1% | viability [5] 35.4% | inhibition [6] 1.43% | RAM network inhibition [7] 7.68%

Cc1cccc(NC(=O)CSc2nnc(-c3ccccc3)n2N)c1C
inactive: growth inhibition [1] -9.02% | growth inhibition [2] -15.1% | viability increase [3] -2.08% | viability [4] 94.4% | viability [5] 90.2% | inhibition [6] 1.85% | RAM network inhibition [7] 0.16%

N#C/C(=C1/CCCCCN1)c1nnc2n1CCCCC2
inactive: growth inhibition [1] -8.48% | growth inhibition [2] 2.4% | viability increase [3] -1.1% | viability [4] 102% | viability [5] 101% | inhibition [6] 0.985% | RAM network inhibition [7] 3.24%

NC(=O)CSc1nnc(Cn2c(=O)sc3ccccc32)n1CCc1ccccc1
inactive: growth inhibition [1] 1.14% | growth inhibition [2] 26.2% | viability increase [3] -1.54% | viability [4] 101% | viability [5] 94.2% | inhibition [6] 0.275% | RAM network inhibition [7] 4.54%

COc1ccc(-n2nnc3c(=O)n(CC(=O)N4CCC(Cc5ccccc5)CC4)cnc32)cc1
inactive: growth inhibition [1] 0.065% | growth inhibition [2] -3.95% | viability increase [3] -1.03% | viability [4] 80.2% | viability [5] 80.3% | inhibition [6] 2.54% | RAM network inhibition [7] 5.24%

COc1ccc(CN2CCN(c3ncccn3)CC2)c(OC)c1
inactive: growth inhibition [1] -0.81% | growth inhibition [2] 3.13% | viability increase [3] -1.8% | viability [4] 94.5% | viability [5] 89.3% | inhibition [6] 1.24% | RAM network inhibition [7] 6.9%

COc1ccc(N2C(=O)CCC(C(=O)N3CCC(C(N)=O)CC3)C2c2ccc(F)cc2)cc1 (configuration not stated)
inactive: growth inhibition [1] -5.89% | growth inhibition [2] -16.2% | viability increase [3] -0.33% | viability [4] 99.6% | viability [5] 102% | inhibition [6] 1.6% | RAM network inhibition [7] 3.66%

COc1ccccc1NC(=O)Cn1cnc2c(oc3ccccc32)c1=O
inactive: growth inhibition [1] -11.8% | growth inhibition [2] -11.6% | viability increase [3] -1.93% | viability [4] 107% | viability [5] 100% | inhibition [6] 1.6% | RAM network inhibition [7] -1.27%

CCOc1ccccc1NC(=O)c1c(NC(=O)CNCc2ccco2)sc2c1CCC2
inactive: growth inhibition [1] 7.42% | growth inhibition [2] -15.1% | viability increase [3] -6.75% | viability [4] 76.7% | viability [5] 55.5% | inhibition [6] 1.43% | RAM network inhibition [7] 8.57%

CC(C)OC(=O)C1C2C=CC3(CN(C(C)c4ccc(Br)cc4)C(=O)C13)O2 (configuration not stated)
inactive: growth inhibition [1] -19.3% | growth inhibition [2] -19.3% | viability increase [3] -2.07% | viability [4] 96.8% | viability [5] 94.1% | inhibition [6] 0.395% | RAM network inhibition [7] 6.84%

CCOC(=O)Cn1c(C)cc(=O)c2cccc(C)c21
inactive: growth inhibition [1] -19.8% | growth inhibition [2] -12.9% | viability increase [3] 0.49% | viability [4] 92% | viability [5] 96.9% | inhibition [6] 0.035% | RAM network inhibition [7] 1.15%

Cc1cc(Nc2cc(C)on2)n2ncnc2n1
inactive: growth inhibition [1] 2.33% | growth inhibition [2] -10% | viability increase [3] -1.14% | viability [4] 106% | viability [5] 99.8% | inhibition [6] 0.195% | RAM network inhibition [7] 2.24%

CN1CCN(Cc2c(O)ccc3c(=O)c(Oc4ccccc4Cl)c(C(F)(F)F)oc23)CC1
inactive: growth inhibition [1] -4.67% | growth inhibition [2] 12.6% | viability increase [3] -0.67% | viability [4] 98% | viability [5] 96.7% | inhibition [6] 0.13% | RAM network inhibition [7] 1.25%

CCc1cccc(OCCCCNCCOC)c1
inactive: growth inhibition [1] -2.16% | growth inhibition [2] -11.6% | viability increase [3] -0.86% | viability [4] 89.1% | viability [5] 99.3% | inhibition [6] 2.08% | RAM network inhibition [7] -0.32%

Cc1cc(NC(=O)CSCc2nc(-c3cccc(Cl)c3)oc2C)no1
inactive: growth inhibition [1] -12.6% | growth inhibition [2] -5.47% | viability increase [3] 1.25% | viability [4] 94.3% | viability [5] 95.5% | inhibition [6] 1.98% | RAM network inhibition [7] 11.2%

CCC(C#CCN1CCCCC1)(CC)OCCC#N
inactive: growth inhibition [1] -4.58% | growth inhibition [2] -9.71% | viability increase [3] -1.94% | viability [4] 102% | viability [5] 97.6% | inhibition [6] 0.79% | RAM network inhibition [7] 4.07%

COc1ccc(OC)c(NC(=O)C2CCCN2C(=O)C2CCC(C)CC2)c1 (configuration not stated)
inactive: growth inhibition [1] -14.1% | growth inhibition [2] 6.52% | viability increase [3] -5.02% | viability [4] 88.5% | viability [5] 91.6% | inhibition [6] 0.895% | RAM network inhibition [7] -0.32%

Cc1c(C(=O)NCC(C)C)sc2nc(-c3ccc(F)cc3)cn12
inactive: growth inhibition [1] -13.9% | growth inhibition [2] -12% | viability increase [3] 1.99% | viability [4] 111% | viability [5] 103% | inhibition [6] 2.99% | RAM network inhibition [7] 10.7%

CCCCCn1c(SCCOCC)nc2c1c(=O)[nH]c(=O)n2C
inactive: growth inhibition [1] -10.1% | growth inhibition [2] -15.6% | viability increase [3] -0.61% | viability [4] 96.2% | viability [5] 97.2% | inhibition [6] 1.75% | RAM network inhibition [7] 4.65%

COc1ccc(NC(=O)N2CCC(c3ccccc3)C2)c(OC)c1 (configuration not stated)
inactive: growth inhibition [1] -3.06% | growth inhibition [2] 9.96% | viability increase [3] 1.59% | viability [4] 90.9% | viability [5] 90.2% | inhibition [6] 0.67% | RAM network inhibition [7] -1.49%
